Measurements as given in ChEMBL document CHEMBL3526151, “Reversible disulfide formation of the glutamate carboxypeptidase II inhibitor E2072 results in prolonged systemic exposures in vivo” (Drug Metab Dispos, 2012).

Tests used:
[1] = AUC(0 to infinity) in Sprague-Dawley rat at 10 mg/kg, iv by LC-MS/MS analysis; type: ADME, organism-based; set-up: time infinity, dose 10 mg/kg, route intravenous; details: plasma
Method in brief: (§1)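 Male Sprague-Dawley rats dosed intravenously at 10 mg/kg (n = 6). Blood sampling extended to 7 days into heparin tubes containing NEM. Plasma assayed for parent and homodisulfide by LC-MS/MS, calibration range 1–5000 ng/ml. Noncompartmental analysis, t1/2 = 0.693/λz. Mean ± S.D.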

[2] = Clearance in Sprague-Dawley rat at 10 mg/kg, iv by LC-MS/MS analysis; type: ADME, organism-based; set-up: dose 10 mg/kg, route intravenous; details: in vivo; method in brief: as §1
[3] = Phase 1 metabolic stability in dog liver microsomes assessed as compound remaining at 10 uM measured for 1 hr by LC-MS/MS analysis; type: ADME, Canis lupus familiaris; details: read-out: Stability
Method in brief: (§2)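 Liver microsomes (0.5 mg/ml) were incubated with 10 µM compound (final) in 100 mM potassium phosphate, pH 7.4. An NADPH-regenerating system was present: 1.3 mM NADPH, 3.3 mM glucose 6-phosphate, 3.3 mM MgCl2, 0.4 U/ml G6PDH and 50 µM sodium citrate. Runs were in duplicate, with samples taken up to 1 h and quenched with acetonitrile containing internal standard. Loss of compound was followed by LC-MS/MS.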

[4] = Phase 1 metabolic stability in mouse liver microsomes assessed as compound remaining at 10 uM measured for 1 hr by LC-MS/MS analysis in absence of cofactors; type: ADME; details: read-out: Stability
Method in brief: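 Cofactor-free controls were run for each microsomal incubation: 0.5 mg/ml liver microsomes with 10 µM compound, omitting cofactors, so that cofactor-independent degradation could be measured. Samples were taken up to 1 h, quenched with acetonitrile containing internal standard, and the percent remaining was determined by LC-MS/MS.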

[5] = Metabolic stability in Sprague-Dawley rat plasma assessed as compound remaining at 10 uM after 1 hr by LC-MS/MS analysis; type: ADME, cell-free; details: read-out: Stability
Method in brief: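 Compound at 5 and 10 µM was incubated at 37°C in Sprague-Dawley rat or cynomolgus monkey plasma. Aliquots taken at 0, 30 and 60 min were quenched with acetonitrile and analyzed by LC-MS/MS. Percent remaining = analyte/internal-standard area ratio at time t divided by that at time 0.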

[6] = Phase 1 metabolic stability in rat liver microsomes assessed as compound remaining at 10 uM measured for 1 hr by LC-MS/MS analysis; type: ADME; details: read-out: Stability; method in brief: as §2
[7] = Cmax in Sprague-Dawley rat at 0.1 mg/kg, po administered via gavage measured under fasted conditions by LC-MS/MS analysis; type: ADME, organism-based; set-up: dose 0.1 mg/kg, route oral; details: in vivo
Method in brief: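 Fasted male Sprague-Dawley rats (280–330 g) received 0.1, 1, 10 or 30 mg/kg by oral gavage in 50 mM HEPES buffered saline, pH 7.4. Blood drawn at 0.25–24 h into heparin/NEM tubes; plasma analyzed by LC-MS/MS. Cmax taken as observed. AUC by linear trapezoidal rule with extrapolation by λz. Cl/F and Vd/F reported. Mean ± S.D., n = 4–9.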

[8] = AUC(0 to last) in Sprague-Dawley rat at 10 mg/kg, iv administered as bolus injection measured under fasted conditions by LC-MS/MS analysis; type: ADME, organism-based; set-up: time 0 - last, dose 10 mg/kg, route intravenous; details: plasma
Method in brief: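 Male Sprague-Dawley rats (280–330 g), jugular vein cannulated, fasted overnight until 4 h post-dose. Single tail-vein bolus of 0.1, 1, 10 or 30 mg/kg in 50 mM HEPES buffered saline, pH 7.4. Blood drawn 0–24 h into heparin tubes containing NEM. Plasma quantified by LC-MS/MS after NEM derivatization. Noncompartmental analysis: AUClast by linear trapezoidal rule, Cl = dose/AUC0-∞. Mean ± S.D., n = 4–9.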

[9] = Volume of distribution in Sprague-Dawley rat at 0.1 mg/kg, iv administered as bolus injection measured under fasted conditions by LC-MS/MS analysis; type: ADME, organism-based; set-up: dose 0.1 mg/kg, route intravenous; details: in vivo
Method in brief: (§3)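 Jugular-cannulated male Sprague-Dawley rats, 280–330 g, fasted overnight to 4 h post-dose. Single dose in 50 mM HEPES-buffered saline pH 7.4, by oral gavage or as tail-vein i.v. bolus. Blood into heparin/NEM tubes at 0–24 h. Plasma measured by LC-MS/MS; noncompartmental analysis; Tmax observed; Vd = dose/(AUCinf·λz).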

[10] = Volume of distribution in Sprague-Dawley rat at 1 mg/kg, iv administered as bolus injection measured under fasted conditions by LC-MS/MS analysis; type: ADME, organism-based; set-up: dose 1 mg/kg, route intravenous; details: in vivo; method in brief: as §3

Q: Which AUC(0-inf) [1] does the source give for `O=C(O)c1cccc(-c2cccc(CCS)c2C(=O)O)c1` here?
A: 87000 ng·h/mL

Q: And the clearance [2]?
A: 2 mL/min/kg

Q: What about the remaining at 1 h, 10 µM [3] of the same compound?
A: > 90%

Q: What about the remaining at 1 h, 10 µM [4] of the same compound?
A: > 90%

Q: What about the remaining at 1 h, 10 µM [5] of the same compound?
A: 64.5%

Q: And the remaining at 1 h, 10 µM [6]?
A: > 90%

Q: And the Cmax [7]?
A: 62.6 ng/mL

Q: What about the AUC(0-t) [8] of the same compound?
A: 90200 ng·h/mL

Q: And the Vd [9]?
A: 0.2 L/kg

Q: And the Vd [10]?
A: 0.21 L/kg
